ChEMBL document CHEMBL2331476, “A novel semisynthetic flavonoid 7-O-galloyltaxifolin upregulates heme oxygenase-1 in RAW264.7 cells via MAPK/Nrf2 pathway” (J Med Chem, 2013)

Columns and labels:
RAW264.7 = assay: Induction of ROS generation in mouse RAW264.7 cells at 25 uM after 2 hrs by flow cytometric analysis; type: functional
Outline: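 Serum-starved RAW264.7 cells treated 2 h at 10-50 μM; 100 μM TBHP for 30 min as positive control. Medium replaced, cells loaded with 10 μM carboxy-H₂DCFDA for 15 min at 37 °C. Flow cytometry (488 nm excitation, 525 nm emission, 10,000 events) gave percentage of cells with raised ROS; mean ± SD of three experiments.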

[1] = target: T1, Nuclear factor erythroid 2-related factor 2 (Mus musculus) (UniProt Q60795); assay: Activation of Nrf2 in mouse RAW264.7 cells assessed as upregulation of Hmox1 gene expression at 50 uM after 6 hrs by real-time PCR analysis relative to GAPDH mRNA expression; type: cell-based
T1 sequence (whole entry): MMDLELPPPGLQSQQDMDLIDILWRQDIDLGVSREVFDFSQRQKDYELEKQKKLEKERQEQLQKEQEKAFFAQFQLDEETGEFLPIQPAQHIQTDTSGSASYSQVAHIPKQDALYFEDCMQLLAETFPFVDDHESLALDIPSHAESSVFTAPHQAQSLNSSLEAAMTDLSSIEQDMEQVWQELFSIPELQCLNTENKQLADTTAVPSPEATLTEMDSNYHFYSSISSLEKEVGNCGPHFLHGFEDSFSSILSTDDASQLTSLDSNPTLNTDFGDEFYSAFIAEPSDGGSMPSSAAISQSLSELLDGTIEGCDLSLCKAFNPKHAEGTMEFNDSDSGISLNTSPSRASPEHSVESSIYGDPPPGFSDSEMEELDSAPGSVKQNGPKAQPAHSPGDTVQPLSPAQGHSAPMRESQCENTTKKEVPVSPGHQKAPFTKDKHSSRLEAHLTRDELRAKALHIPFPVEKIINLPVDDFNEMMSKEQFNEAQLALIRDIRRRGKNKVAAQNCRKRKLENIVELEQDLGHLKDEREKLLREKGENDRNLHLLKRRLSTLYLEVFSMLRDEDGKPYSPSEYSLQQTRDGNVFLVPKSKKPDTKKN
Outline: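 Serum-starved RAW264.7 cells were exposed for 6 h in serum-free medium against a 0.1% DMSO control. Total RNA (2 μg) was reverse-transcribed, then TaqMan qPCR run for Hmox1 and Gapdh over 40 cycles. Crossing points were taken by second-derivative maximum, and fold change calculated by the 2^−ΔΔCT method normalized to Gapdh. Mean ± SD of three experiments.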

O=C(Oc1cc(O)c2c(c1)O[C@H](c1ccc(O)c(O)c1)[C@@H](O)C2=O)c1cc(O)c(O)c(O)c1
Activity (RAW264.7): 19%
fold change (FC) [1]: 13.4
